From ChEMBL document CHEMBL1629588, “Ambuic acid inhibits the biosynthesis of cyclic peptide quormones in gram-positive bacteria” (Antimicrob Agents Chemother, 2009)
Active and inactive are the calls of the source. The rule behind the calls is not given here.

Legend:
Enterococcus faecalis [1] = assay: Inhibition of GBAP biosynthesis in Enterococcus faecalis OU510 harboring pQU2200 and pQU2301 assessed as proteolytic processing of Hexahistidine-tagged FsrD after 5 hrs by Western blot analysis; format: functional, organism-based
Summary of the method: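 OU510 carrying pQU2200 (FsrB') and pQU2301 (His6-tagged FsrD) inoculated (6 µl overnight culture) into 1.0 ml THB with inhibitor at various concentrations. Nisin added at 2 h to induce, cells harvested 3 h later. Cells boiled in SDS-PAGE sample buffer; extracts analysed by Western blot with anti-His-tag antibody. Supernatant GBAP activity read by OU510 gelatinase induction.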

Enterococcus faecalis [2] = assay: Antimicrobial activity against Enterococcus faecalis OG1RF assessed as growth inhibition at <1 mM after 5 hrs; format: functional
Summary of the method: (§1)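 E. faecalis OG1RF overnight culture (3 µl) inoculated into 0.5 ml THB with sample, grown 5 h at 37°C. Growth read as OD660. Supernatant (25 µl, after 9,100 x g spin) mixed with 0.5 ml azocoll suspension, 4 h at 170 rpm, centrifuged, gelatinase read as OD540. Duplicate experiments, mean ± SD.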

Enterococcus faecalis [3] = assay: Inhibition of gelatinase production in Enterococcus faecalis OG1RF at <1 mM after 5 hrs; format: functional; summary of the method: as §1
Enterococcus faecalis [4] = assay: Inhibition of gelatinase production in Enterococcus faecalis OG1RF after 5 hrs; format: functional; summary of the method: as §1
Enterococcus faecalis [5] = assay: Inhibition of gelatinase production in GBAP-negative Enterococcus faecalis OU510 at 100 uM after 5 hrs in presence of GBAP; format: functional, organism-based
Summary of the method: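 Overnight E. faecalis OU510 (3 µl) grown 5 h in 0.5 ml THB containing 100 µM inhibitor plus synthetic GBAP at various concentrations. Supernatant gelatinase measured by azocoll assay (OD540), growth by OD660. Duplicate experiments; gelatinase/growth ratio computed per experiment and averaged.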

Staphylococcus aureus [6] = assay: Inhibition of quormone AIP-I biosynthesis in Staphylococcus aureus 12600T at 50 uM by LC/MS analysis; format: functional, organism-based
Summary of the method: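 S. aureus 12600T overnight culture (20 µl) inoculated into 2 ml TSB-YE, grown 15 h. Filtered (0.22 µm) supernatant (40 µl) analysed by C18 LC/ESI-TOF MS, 20–40% acetonitrile in 0.05% TFA, 0.2 ml/min, 30°C. Extracted ion chromatogram at m/z 961–962.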

Staphylococcus aureus [7] = assay: Inhibition of agr quorom sensing in Staphylococcus aureus 8325-4 harboring pSB2035 assessed as […] at 50 to 200 uM after 7 hrs by GFP assay; format: functional, organism-based
Summary of the method: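 S. aureus 8325-4(pSB2035) washed and serially subcultured (1/20 twice, 2 h each), then diluted 1/50 into 200 µl medium with inhibitor, shaken 7 h. OD620 read; cells washed twice in PBS, GFP fluorescence read (ex 490/em 525 nm). Triplicate, mean ± SD. Quenching control: 200 µM added to washed untreated cells, fluorescence followed 15 min.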

Listeria innocua [8] = assay: Inhibition of quormone LsrD698 biosynthesis in Listeria innocua ATCC 33090T at 100 uM by LC/MS analysis; format: functional, organism-based
Summary of the method: (§2)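 L. innocua ATCC 33090T overnight culture (25 µl) grown 15 h in 5 ml chemically defined medium. Filtered supernatant loaded on C18 cartridge, washed with 10% acetonitrile/0.1% TFA, eluted with 60% acetonitrile/0.1% TFA. Eluate analysed by LC/MS monitoring m/z 699 (LsrD698) and m/z 827 (LsrD826).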

Listeria innocua [9] = assay: Inhibition of quormone LsrD826 biosynthesis in Listeria innocua ATCC 33090T at 100 uM by LC/MS analysis; format: functional, organism-based; summary of the method: as §2
Staphylococcus aureus [10] = assay: Inhibition of hemolysin production in Staphylococcus aureus 12600T assessed as decrease in hemolytic zone on sheep blood agar at 20 mM after 16 to 48 hrs […]; format: functional, organism-based; conditions: TDE = time-dependent effect
Summary of the method: (§3)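 Inhibitor in 50% acetonitrile (5 µl) spotted on sheep blood agar and dried. Plate incubated at 37°C; hemolytic clearance zone around colonies observed and photographed at 16, 24 and 48 h.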

Staphylococcus aureus [11] = assay: Inhibition of hemolysin production in Staphylococcus aureus 12600T assessed as decrease in hemolytic zone on sheep blood agar at 10 mM after 16 to 48 hrs […]; format: functional, organism-based; conditions: TDE = time-dependent effect; summary of the method: as §3
Staphylococcus aureus [12] = assay: Inhibition of hemolysin production in Staphylococcus aureus 12600T assessed as decrease in hemolytic zone on sheep blood agar at 5 mM after 16 to 48 hrs […]; format: functional, organism-based; conditions: TDE = time-dependent effect; summary of the method: as §3
Staphylococcus aureus [13] = assay: Inhibition of hemolysin production in Staphylococcus aureus 12600T assessed as decrease in hemolytic zone on sheep blood agar at 5 to 20 mM upto 48 hrs […]; format: functional, organism-based; summary of the method: as §3
Staphylococcus aureus [14] = assay: Inhibition of agr quorom sensing in Staphylococcus aureus 8325-4 harboring pSB2035 assessed as […] at 50 to 200 uM after 7 hrs by GFP fluorescence reporter gene assay

Q: CCCCC/C=C/C1=C(CO)[C@H](O)[C@H]2O[C@@]2(C/C=C(\C)C(=O)O)C1=O [AMBUIC ACID] was tested. Which inhibition (Enterococcus faecalis [1]) did it give?
A: Active

Q: What about the Activity (Enterococcus faecalis [2]) of the same molecule?
A: inactive

Q: What about the Activity (Enterococcus faecalis [3]) of the same molecule?
A: Active

Q: And the IC50 (Enterococcus faecalis [4])?
A: 10 µM

Q: What about the inhibition (Enterococcus faecalis [5]) of the same molecule?
A: inactive

Q: What about the inhibition (Staphylococcus aureus [6]) of the same molecule?
A: Active

Q: And the inhibition (Staphylococcus aureus [7])?
A: Active

Q: And the inhibition (Listeria innocua [8])?
A: Active

Q: And the inhibition (Listeria innocua [9])?
A: Active

Q: What about the inhibition (Staphylococcus aureus [10]) of the same molecule?
A: tde

Q: And the inhibition (Staphylococcus aureus [11])?
A: tde

Q: What about the inhibition (Staphylococcus aureus [12]) of the same molecule?
A: tde

Q: And the inhibition (Staphylococcus aureus [13])?
A: Dose-dependent effect

Q: What about the inhibition (Staphylococcus aureus [14]) of the same molecule?
A: Active
